Laboratory results as given in ChEMBL document CHEMBL1155975, “Pentacyclo-undecane derived cyclic tetra-amines: synthesis and evaluation as potent anti-tuberculosis agents” (Eur J Med Chem, 2009).
≈ marks a conversion by molar mass, not a printed value.

Legend:
[1] = test system: Mycobacterium tuberculosis; assay: Antimycobacterial activity against Mycobacterium tuberculosis H37Rv after 21 days by broth macrodilution method; type: functional; conditions: 504 h
Summary of the method: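 Triplicate tubes of Middlebrook 7H9 broth with casitone, glycerol and 10% OADC; methanol-dissolved compounds diluted twofold, 128–0.125 µg/mL. Inoculum from log-phase H37Rv, adjusted to McFarland 1 and diluted to 1 × 10^5 CFU/mL, 500 µL per tube. Compound-free and solvent controls included. Aerobic incubation at 37 °C, tubes read macroscopically every 7 days to day 21 for MIC.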

[2] = test system: Mycobacterium tuberculosis; assay: Antimycobacterial activity against Mycobacterium tuberculosis XDR infected in MDBK by BACTEC analysis; type: functional
Summary of the method: (§1)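 Radiometric BACTEC 460 TB. Cultures were grown at 37 °C with stirring, inoculated into BACTEC vials at OD ~0.16 and grown to GI 500 (±50) as the primary culture. Compounds were diluted in methanol to 8–0.03125 µg/mL final. GI was recorded every 24 h, and a daily ΔGI >10 counted as growth. Strains were H37Rv (ATCC 25618) and XDR strain X194.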

[3] = test system: Mycobacterium tuberculosis; assay: Antimycobacterial activity against Mycobacterium tuberculosis H37Rv infected in MDBK by BACTEC analysis; type: functional; summary of the method: as §1
[4] = Cytotoxicity against MDBK cells after 48 hrs by MTT assay; type: cell-based; conditions: Bos taurus
Summary of the method: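 MDBK monolayers were grown in RPMI 1640 with 10% heat-inactivated FBS and pen/strep. Cells were seeded at 5 × 10^4 per well, settled 6 h, then exposed 42 h at 37 °C to compounds in 1% methanol diluted in media; the vehicle served as the 100% viability control. MTT was added for 3 h and formazan read at 570 nm. Runs were quintuplicate, repeated on two days; % cytotoxicity = 100 − (OD sample/OD control × 100).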

Compound `OCCN(CCC12OC3(CCN(CCO)Cc4ccccc4)C4C5CC(C6C5C3C61)C42)Cc1ccccc1` (centres undefined) has an MIC [1] of 248 µM (≈ 128 µg/mL).
`C1CNCCN(CCC23OC4(CCN5CCCNCC5)C5C6CC(C7C6C4C72)C53)C1` (centres undefined) gave an MIC [1] of 155 µM (≈ 64 µg/mL).
For `c1ccc(CNCCC23OC4(CCNCc5ccccn5)C5C6CC(C7C6C4C72)C53)nc1` (centres undefined), the MIC [1] was 298 µM (≈ 128 µg/mL).
In the case of `CC(C)=CCC/C(C)=C/CC/C(C)=C\CN1CCN(CCC23OC4(CCN5CCN(C/C=C(\C)CC/C=C(\C)CCC=C(C)C)CC5)C5C6CC(C7C6C4C72)C53)CC1` (centres undefined), the MIC [2] is reported as 0.63 µM, the MIC [1] is reported as 5.04 µM (≈ 4 µg/mL) and the MIC [3] is reported as 0.32 µM (≈ 0.254 µg/mL). It also gave an IC50 [4] of 24 µM.
With `CC(C)=CCC/C(C)=C\CN1CCN(CCC23OC4(CCN5CCN(C/C=C(\C)CCC=C(C)C)CC5)C5C6CC(C7C6C4C72)C53)CC1` (centres undefined) the MIC [2] was 1.52 µM, the MIC [1] was 6.09 µM (≈ 4 µg/mL) and the MIC [3] was 0.76 µM (≈ 0.499 µg/mL). For the same compound, the IC50 [4] was 30 µM.
In the case of `O=C(c1ccc([N+](=O)[O-])o1)N1CCN(CCC23OC4(CCN5CCN(C(=O)c6ccc([N+](=O)[O-])o6)CC5)C5C6CC(C7C6C4C72)C53)CC1` (centres undefined), the MIC [1] is reported as 24.1 µM (≈ 16 µg/mL) and the MIC [3] is reported as greater than 12.1 µM.
`O=C(c1ccc([N+](=O)[O-])o1)N1CCCN(CCC23OC4(CCN5CCCN(C(=O)c6ccc([N+](=O)[O-])o6)CC5)C5C6CC(C7C6C4C72)C53)CC1` (centres undefined) gave an MIC [1] of 23.2 µM (≈ 16 µg/mL) and an MIC [3] greater than 11.6 µM.
In the case of `c1ccc(CN2CCCN(CCC34OC5(CCN6CCCN(Cc7ccccc7)CC6)C6C7CC(C8C7C5C83)C64)CC2)cc1` (centres undefined), the MIC [1] is reported as 108 µM (≈ 64.1 µg/mL).
`CCCCCCCCCCN1CCN(CCC23OC4(CCN5CCN(CCCCCCCCCC)CC5)C5C6CC(C7C6C4C72)C53)CC1` (centres undefined) gave an MIC [2] of 0.75 µM and an IC50 [4] of 25 µM.
For `O=C(c1ccccc1)N1CCN(CCC23OC4(CCN5CCN(C(=O)c6ccccc6)CC5)C5C6CC(C7C6C4C72)C53)CC1` (centres undefined), the MIC [1] was 216 µM (≈ 128 µg/mL).
In the case of `c1ccc(CN2CCN(CCC34OC5(CCN6CCN(Cc7ccccc7)CC6)C6C7CC(C8C7C5C83)C64)CC2)cc1` (centres undefined), the MIC [1] is reported as 113 µM (≈ 64 µg/mL).
With `NCC[C@H](O)C(=O)N[C@@H]1C[C@H](N)[C@@H](O[C@H]2O[C@H](CN)[C@@H](O)[C@H](O)[C@H]2O)[C@H](O)[C@H]1O[C@H]1O[C@H](CO)[C@@H](O)[C@H](N)[C@H]1O` [AMIKACIN] the MIC [2] was greater than 5 µg/mL.
For `CC[C@@H](CO)NCCN[C@@H](CC)CO` [ETHAMBUTOL], the MIC [2] was greater than 2.5 µg/mL and the MIC [1] was 19.6 µM (≈ 4 µg/mL).
`NNC(=O)c1ccncc1` [ISONIAZID] gave an MIC [2] greater than 0.2 µg/mL.
Compound `NC[C@H]1O[C@H](O[C@H]2[C@H](O)[C@@H](O[C@H]3O[C@H](CO)[C@@H](O)[C@H](N)[C@H]3O)[C@H](N)C[C@@H]2N)[C@H](O)[C@@H](O)[C@@H]1O` [KANAMYCIN] has an MIC [2] greater than 5 µg/mL.
Compound `CC1COc2c(N3CCN(C)CC3)c(F)cc3c(=O)c(C(=O)O)cn1c23` (centres undefined) [OFLOXACIN] has an MIC [2] greater than 2 µg/mL.
Compound `CO[C@H]1/C=C/O[C@@]2(C)Oc3c(C)c(O)c4c(O)c(c(/C=N/N5CCN(C)CC5)c(O)c4c3C2=O)NC(=O)/C(C)=C\C=C\[C@H](C)[C@H](O)[C@@H](C)[C@@H](O)[C@@H](C)[C@H](OC(C)=O)[C@@H]1C` [RIFAMPIN] has an MIC [2] greater than 1 µg/mL.
With `CC(C)=CCC/C(C)=C/CNCCNC1C2CC3CC(C2)CC1C3` (centres undefined) [SQ109] the MIC [3] was 0.63 µM (≈ 0.208 µg/mL) and the IC50 [4] was 26 µM.
